For test [1], the system named is N-terminal peptide of GPIHBP1. Nature of the test: SPR binding to immobilized N-terminal peptide of GPIHBP1. Also noted: species or system human. The following applies: even at concentrations of 1 μM, 25 °C, 20 mM HEPES pH 7.4, 0.15 M NaCl. The procedure, abridged:
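Biacore SPR with 578 RU of biotinylated N-terminal GPIHBP1 peptide captured on the sensor (148.5 fmol/mm2). Analytes were tenfold-diluted pooled nonfasting human plasma, tenfold-diluted lipoprotein-deficient plasma (± 20, 40 or 80 nM purified bovine LPL) or isolated heparin-binding proteins (antithrombin III, protamine, FGF-2). Flow was 20 µl/min at 25 °C in 20 mM HEPES pH 7.4, 0.15 M NaCl.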

In test [2] the target is T1, LPL (Bos taurus, UniProt P11151).
T1 sequence (P11151 29-478): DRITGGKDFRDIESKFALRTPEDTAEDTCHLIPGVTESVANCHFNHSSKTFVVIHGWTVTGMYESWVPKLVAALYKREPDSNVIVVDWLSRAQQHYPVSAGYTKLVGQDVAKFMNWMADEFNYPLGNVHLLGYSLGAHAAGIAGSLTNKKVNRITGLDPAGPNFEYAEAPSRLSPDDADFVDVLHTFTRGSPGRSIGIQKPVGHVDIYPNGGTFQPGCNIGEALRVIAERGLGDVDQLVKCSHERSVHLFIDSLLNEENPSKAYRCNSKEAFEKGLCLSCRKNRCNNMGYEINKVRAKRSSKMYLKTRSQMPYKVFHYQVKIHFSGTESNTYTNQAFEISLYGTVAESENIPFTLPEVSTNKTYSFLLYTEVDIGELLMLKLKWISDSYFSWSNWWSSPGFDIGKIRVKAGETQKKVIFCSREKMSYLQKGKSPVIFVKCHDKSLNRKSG
In kind it is binding, bovine. The following applies: fluorescence anisotropy, 10 IU/ml heparin in phosphate buffer. The procedure, abridged: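 N-terminal GPIHBP1 peptide labeled at cysteine with DyLight 488 maleimide, 100 nM, mixed with increasing LPL concentrations in 20 mM phosphate, pH 7.4, 0.15 M NaCl plus 10 IU/ml heparin. Excitation 493 nm, emission 518 nm, with emission polarizer parallel and perpendicular to vertical excitation. Anisotropy change versus LPL concentration fitted to a 1:1 binding model for KD.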
(Polarisation of emitted light reports the rotation of a fluorescent probe.)

Regarding “FGF-2: heparin binding protein, ICN Biomedicals”, the “binding to the immobilized N-terminal domain of GPIHBP1” value (from here on “binding”) in test [1] was “no binding”.

On to antithrombin III, for which the “binding” value in test [1] is recorded as “no binding”.

For heparin, the “effect on the interaction between LPL and the N-terminal domain of GPIHBP1” value in test [2] is “completely blocked the interaction”.

As to protamine, the “binding” value in test [1] is “no binding”.
